Among the data in ChEMBL document CHEMBL1275442, “Pharmacokinetics and tissue distribution of anidulafungin in rats” (Antimicrob Agents Chemother, 2008) are Drug uptake values, retold here.

The structures appear in SMILES notation.

What all share (assay type): ADME, organism-based
Holding throughout (set-up): dose 5 mg/kg, route intravenous
Common to all, as to settings: in vivo

One data set has as its system Cerebrospinal fluid. Description: Drug level in Long Evans rat cerebrospinal fluid assessed as radioactivity per gram of tissue at 5 mg/kg, iv administered as single bolus dose measured 24 hrs postdose by autoradiography. An outline of the steps:
(§1)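 Male pigmented Long Evans (HsdBlu:LE) rats, 7.5 weeks old, 202 to 217 g, single iv [¹⁴C]anidulafungin; one rat per sampling time. Euthanized by isoflurane and cardiac-puncture exsanguination. Sagittal whole-body sections quantified by phosphorimaging autoradiography, single samples corrected for section thickness across multiple sections per tissue. Concentrations (μg eq/g drug-derived radioactivity) interpolated from least-squares standard curves per scan.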

In another data set the test system is Liver. Put plainly: Drug level in Long Evans rat liver assessed as low disposition of radioactivity per gram of tissue at 5 mg/kg, iv administered as single bolus dose measured 6 hrs postdose by autoradiography. Put shortly:
as §1

In another data set the test system is Zone of skin. Put plainly: Drug level in Long Evans rat skin assessed as radioactivity per gram of tissue at 5 mg/kg, iv administered as single bolus dose measured 72 hrs postdose by autoradiography. An outline of the steps:
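Male pigmented Long Evans (HsdBlu:LE) rats, 7.5 weeks old and 202 to 217 g, got a single iv dose of [14C]anidulafungin at 5 mg/kg. One rat per time point (0.5, 6, 12, 24, 72, 168 h) was euthanised by isoflurane and cardiac-puncture exsanguination. Sagittal whole-body sections were quantified by phosphorimaging. Samples were thickness-corrected, and concentrations (μg eq/g) were interpolated from least-squares standard curves.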

The subject of a further data set is Lung. Put plainly: Drug level in Long Evans rat lung assessed as radioactivity per gram of tissue at 5 mg/kg, iv administered as single bolus dose measured 72 hrs postdose by autoradiography. Put shortly: as §1

For the compound `CCCCCOc1ccc(-c2ccc(-c3ccc([14C](=O)N[C@H]4C[C@@H](O)[C@@H](O)NC(=O)[C@@H]5[C@@H](O)[C@@H](C)CN5C(=O)[C@H]([C@@H](C)O)NC(=O)[C@H]([C@H](O)[C@@H](O)c5ccc(O)cc5)NC(=O)[C@@H]5C[C@@H](O)CN5C(=O)[C@H]([C@@H](C)O)NC4=O)cc3)cc2)cc1` [14C-ANIDULAFUNGIN], the Drug uptake in the data set on Cerebrospinal fluid was 8.92 ugequiv; in the data set on Liver it was 17.68 ugequiv; in the data set with Zone of skin it was 4.04 ugequiv; in the data set with Lung, 4.24 ugequiv.
